Measured values taken from ChEMBL document CHEMBL4842318, “A γ-lactam siderophore antibiotic effective against multidrug-resistant Pseudomonas aeruginosa, Klebsiella pneumoniae, and Acinetobacter spp” (Eur J Med Chem, 2021).

Legend:
Acinetobacter baumannii [1] = experiment: Antibacterial activity against carbapenem resistant Acinetobacter baumannii isolate PR-459 assessed as bacterial growth inhibition by microdilution method; type: functional
Summary of the method: (§1)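 Broth microdilution in Chelex-treated, iron-depleted cation-adjusted Mueller-Hinton broth, following the protocol used for siderophore-containing antibiotics; inoculum lowered to 6 × 10^4 cfu/mL; MIC read as growth inhibition, in μg/mL.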

[2] = Plasma concentration in SC dosed CD-1 mouse treated four times at 6 hrs interval measured after 24 hrs; type: ADME, organism-based
Summary of the method: (§2)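 CD-1 mice dosed SC at 50 mg/kg. Plasma sampled at 0.167 to 24 h, three individual mice per time point, reported as mean and SD in ng/mL.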

[3] = biological target: Penicillin-binding protein 3 (Pseudomonas aeruginosa, UniProt Q51504); experiment: Inhibition of Pseudomonas aeruginosa PBP3 assessed as reduction in fluorescence intensity using Bocillin-protein as fluorescent substrate preincubated for 20 mins measured after 20 mins by SDS PAGE analysis
Summary of the method: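 Purified soluble P. aeruginosa PBP3 at 1.6 μM in 10 mM PBS, pH 7.4. Preincubated with increasing compound concentrations for 20 min at 37 °C, then 50 μM Bocillin added for a further 20 min. Stopped with SDS loading dye and 2 min boiling, then run on SDS-PAGE and imaged at 365 nm. IC50 taken as the concentration halving Bocillin-labelled band fluorescence.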

Acinetobacter baumannii [4] = experiment: Antibacterial activity against carbapenem susceptible Acinetobacter baumannii isolate PR-452 assessed as bacterial growth inhibition by microdilution method; type: functional
Summary of the method: (§3)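 Broth microdilution MIC in iron-depleted (Chelex resin-treated) cation-adjusted Mueller-Hinton broth, following the protocol used for siderophore-containing antibiotics. Inoculum was lowered to 6 × 10^4 cfu/mL.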

Acinetobacter baumannii [5] = experiment: Antibacterial activity against carbapenem resistant Acinetobacter baumannii isolate PR-326 assessed as bacterial growth inhibition by microdilution method; type: functional; summary of the method: as §1
Pseudomonas aeruginosa [6] = experiment: Antibacterial activity against wild type Pseudomonas aeruginosa isolate PR-636 leucine at 533 residue assessed as inhibition of bacterial growth by microdilution method; type: functional; summary of the method: as §3
Acinetobacter baumannii [7] = experiment: Antibacterial activity against carbapenem resistant Acinetobacter baumannii isolate PR-401 assessed as bacterial growth inhibition by microdilution method; type: functional; summary of the method: as §1
Acinetobacter baumannii [8] = experiment: Antibacterial activity against carbapenem resistant Acinetobacter baumannii isolate PR-314 assessed as inhibition of bacterial growth in presence of 20 ug/ml sulbactam by microdilution method; type: functional; details: dose 20 µg/ml
Acinetobacter baumannii [9] = experiment: Antibacterial activity against carbapenem resistant Acinetobacter baumannii isolate PR-482 assessed as bacterial growth inhibition by microdilution method; type: functional; summary of the method: as §1
Acinetobacter baumannii [10] = experiment: Antibacterial activity against carbapenem resistant Acinetobacter baumannii isolate PR-384 assessed as bacterial growth inhibition by microdilution method; type: functional; summary of the method: as §1
[11] = Substrate activity at NDM1 (unknown origin) assessed as ratio of Kcat to Km by measuring hydrolysis by spectrophotometry; type: ADME
Summary of the method: (§4)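 Substrate hydrolysis (600 μM start) followed at 336 nm (Δε336 = −4362 M−1 cm−1, 0.2 cm cuvette) to completion; velocities over 10 s intervals along progress curve; Km, Vmax from double reciprocal plot, kcat = Vmax/[E].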

Pseudomonas aeruginosa [12] = experiment: Antibacterial activity against wild type Pseudomonas aeruginosa isolate PR-606 assessed as inhibition of bacterial growth by microdilution method; type: functional; summary of the method: as §3
[13] = Plasma protein binding in mouse; details: read-out: PPB (converted)
[14] = Substrate activity at IMP-1 (unknown origin) assessed as Kcat by measuring hydrolysis by spectrophotometry; type: ADME; summary of the method: as §4
[15] = Antibacterial activity against carbapenem susceptible Acinetobacter nosocomialis isolate PR-362 assessed as inhibition of bacterial growth in presence of 20 ug/ml sulbactam by microdilution method; type: functional; details: dose 20 µg/ml
Summary of the method: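 MIC by broth microdilution using iron-depleted (Chelex-treated) cation-adjusted Mueller-Hinton broth and 6 × 10^4 cfu/mL inoculum. Compound serially diluted with sulbactam held constant at 20 μg/mL.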

[16] = Plasma concentration in SC dosed CD-1 mouse treated four times at 6 hrs interval measured after 0.5 hrs; type: ADME, organism-based; summary of the method: as §2
[17] = Substrate activity at VIM-2 (unknown origin) assessed as Kcat by measuring hydrolysis by spectrophotometry; type: ADME; summary of the method: as §4
Acinetobacter baumannii [18] = experiment: Antibacterial activity against carbapenem resistant Acinetobacter baumannii isolate PR-319 assessed as bacterial growth inhibition by microdilution method; type: functional; summary of the method: as §1
[19] = Antibacterial activity against carbapenem susceptible Acinetobacter nosocomialis isolate PR-365 assessed as inhibition of bacterial growth at 1:1 compound to sulbactam concentration by microdilution method; type: functional
Summary of the method: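 Broth microdilution MIC in Chelex-treated, iron-depleted cation-adjusted Mueller-Hinton broth, inoculum 6 × 10^4 cfu/mL. Compound and sulbactam combined 1:1 by mass in a 2-fold dilution series.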

Hepatocyte = experiment: Cytotoxicity against human hepatocytes at 100 uM; type: cell-based
Acinetobacter baumannii [20] = experiment: Antibacterial activity against carbapenem resistant Acinetobacter baumannii isolate PR-351 assessed as inhibition of bacterial growth in presence of 20 ug/ml sulbactam by microdilution method; type: functional; details: dose 20 µg/ml
CYP2C8 = biological target: T1, CYP2C8 (Homo sapiens, UniProt P10632); experiment: Inhibition of CYP2C8 (unknown origin) at 100 uM; type: ADME
T1 sequence (P10632 whole entry): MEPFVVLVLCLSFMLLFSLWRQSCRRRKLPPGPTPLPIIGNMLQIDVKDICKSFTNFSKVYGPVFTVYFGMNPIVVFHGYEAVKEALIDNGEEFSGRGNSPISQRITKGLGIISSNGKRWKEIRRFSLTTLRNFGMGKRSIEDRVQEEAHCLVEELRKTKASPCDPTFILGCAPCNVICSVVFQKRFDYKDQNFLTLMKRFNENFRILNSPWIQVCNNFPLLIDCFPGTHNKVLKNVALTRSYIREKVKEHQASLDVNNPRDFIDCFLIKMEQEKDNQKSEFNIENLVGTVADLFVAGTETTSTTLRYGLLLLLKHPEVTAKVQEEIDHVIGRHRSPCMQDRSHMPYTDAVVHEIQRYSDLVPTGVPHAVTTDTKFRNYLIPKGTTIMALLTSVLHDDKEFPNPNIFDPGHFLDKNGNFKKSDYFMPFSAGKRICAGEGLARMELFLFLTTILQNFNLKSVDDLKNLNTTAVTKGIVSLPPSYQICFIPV

Acinetobacter baumannii [21] = experiment: Antibacterial activity against carbapenem resistant Acinetobacter baumannii isolate PR-482 assessed as inhibition of bacterial growth at 1:1 compound to sulbactam concentration by microdilution method; type: functional
Summary of the method: (§5)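 Iron-depleted (Chelex-treated) cation-adjusted Mueller-Hinton broth microdilution; inoculum 6 × 10^4 cfu/mL. Test agent and sulbactam mixed 1:1 by mass and serially 2-fold diluted together. MIC in μg/mL.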

Acinetobacter baumannii [22] = experiment: Antibacterial activity against carbapenem resistant Acinetobacter baumannii isolate PR-314 assessed as bacterial growth inhibition by microdilution method; type: functional; summary of the method: as §1
Acinetobacter baumannii [23] = experiment: Antibacterial activity against carbapenem resistant Acinetobacter baumannii isolate PR-345 assessed as inhibition of bacterial growth in presence of 20 ug/ml sulbactam by microdilution method; type: functional; details: dose 20 µg/ml
Acinetobacter baumannii [24] = experiment: Antibacterial activity against carbapenem resistant Acinetobacter baumannii isolate PR-459 assessed as inhibition of bacterial growth at 1:1 compound to sulbactam concentration by microdilution method; type: functional; summary of the method: as §5
[25] = Plasma concentration in SC dosed CD-1 mouse treated four times at 6 hrs interval measured after 2 hrs; type: ADME, organism-based; summary of the method: as §2
Acinetobacter baumannii [26] = experiment: Antibacterial activity against carbapenem resistant Acinetobacter baumannii isolate PR-319 assessed as inhibition of bacterial growth at 1:1 compound to sulbactam concentration by microdilution method; type: functional; summary of the method: as §5

Sequence of Penicillin-binding protein 3 (Q51504 whole entry): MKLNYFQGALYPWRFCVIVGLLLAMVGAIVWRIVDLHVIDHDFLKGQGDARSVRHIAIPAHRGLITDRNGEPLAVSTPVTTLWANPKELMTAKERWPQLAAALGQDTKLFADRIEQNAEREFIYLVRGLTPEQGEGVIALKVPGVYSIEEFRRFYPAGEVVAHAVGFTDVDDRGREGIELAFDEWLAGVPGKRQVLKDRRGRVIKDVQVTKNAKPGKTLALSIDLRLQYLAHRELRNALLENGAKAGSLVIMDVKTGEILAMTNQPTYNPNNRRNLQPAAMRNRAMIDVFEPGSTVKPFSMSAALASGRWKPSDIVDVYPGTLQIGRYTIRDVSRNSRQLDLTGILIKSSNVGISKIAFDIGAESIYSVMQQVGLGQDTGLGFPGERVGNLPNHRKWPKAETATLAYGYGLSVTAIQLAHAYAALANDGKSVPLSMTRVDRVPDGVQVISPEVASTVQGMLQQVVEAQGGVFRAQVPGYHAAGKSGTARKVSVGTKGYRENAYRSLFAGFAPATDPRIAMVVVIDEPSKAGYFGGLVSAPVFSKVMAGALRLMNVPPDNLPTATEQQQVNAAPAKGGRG

Question: With `CC(C)(O/N=C(\C(=O)N[C@H]1CN2CC(C(=O)NCCN3C(=O)c4cc(O)c(O)cc4C3=O)=C(C(=O)O)N2C1=O)c1nc(N)sc1Cl)C(=O)O` as the compound, how does the MIC (Acinetobacter baumannii [1]) read?
Answer: The MIC was 16 µg/mL.

Question: And the concentration at 24 h [2]?
Answer: Its concentration at 24 h is 601 ng/mL.

Question: What about the IC50 [3] of the same compound?
Answer: Its IC50 is 5 µM.

Question: And the MIC (Acinetobacter baumannii [4])?
Answer: Its MIC is > 16 µg/mL.

Question: What about the MIC (Acinetobacter baumannii [5]) of the same compound?
Answer: The MIC was > 16 µg/mL.

Question: And the MIC (Pseudomonas aeruginosa [6])?
Answer: The MIC was > 16 µg/mL.

Question: And the MIC (Acinetobacter baumannii [7])?
Answer: The MIC was > 16 µg/mL.

Question: What about the MIC (Acinetobacter baumannii [8]) of the same compound?
Answer: The MIC was ≤ 0.25 µg/mL.

Question: And the MIC (Acinetobacter baumannii [9])?
Answer: Its MIC is > 16 µg/mL.

Question: And the MIC (Acinetobacter baumannii [10])?
Answer: The MIC was > 16 µg/mL.

Question: What about the Kcat/Km [11] of the same compound?
Answer: The Kcat/Km was 20000 M⁻¹ s⁻¹.

Question: What about the MIC (Pseudomonas aeruginosa [12]) of the same compound?
Answer: Its MIC is > 16 µg/mL.

Question: And the fraction unbound [13]?
Answer: The fraction unbound was 0.06.

Question: And the Kcat [14]?
Answer: Its Kcat is 5 s⁻¹.

Question: What about the MIC [15] of the same compound?
Answer: The MIC was ≤ 0.25 µg/mL.

Question: What about the concentration at 0.5 h [16] of the same compound?
Answer: The concentration at 0.5 h was 16200 ng/mL.

Question: What about the Kcat [17] of the same compound?
Answer: The Kcat was 54 s⁻¹.

Question: And the MIC (Acinetobacter baumannii [18])?
Answer: The MIC was > 16 µg/mL.

Question: And the MIC [19]?
Answer: The MIC was ≤ 0.25 µg/mL.

Question: And the Activity (Hepatocyte)?
Answer: The Activity was “Non-Toxic”.

Question: And the MIC (Acinetobacter baumannii [20])?
Answer: The MIC was ≤ 0.25 µg/mL.

Question: What about the inhibition at 100 µM (CYP2C8) of the same compound?
Answer: Its inhibition at 100 µM is 50%.

Question: And the MIC (Acinetobacter baumannii [21])?
Answer: Its MIC is > 16 µg/mL.

Question: What about the MIC (Acinetobacter baumannii [22]) of the same compound?
Answer: Its MIC is > 16 µg/mL.

Question: What about the MIC (Acinetobacter baumannii [23]) of the same compound?
Answer: Its MIC is ≤ 0.25 µg/mL.

Question: What about the MIC (Acinetobacter baumannii [24]) of the same compound?
Answer: The MIC was 8 µg/mL.

Question: And the concentration at 2 h [25]?
Answer: The concentration at 2 h was 3070 ng/mL.

Question: And the MIC (Acinetobacter baumannii [26])?
Answer: Its MIC is 4 µg/mL.
